Experimental findings from ChEMBL document CHEMBL5390213 (ACS Med Chem Lett, 2023) are described below.

Activity calls are given as the source filed them.

Series [1] in a line: Growth inhibition of MYCN-amplified human Kelly cells assessed as reduction in cell viability measured after 3 days by Celltiter-glo assay. The series is classed as functional. The settings on record: 72 h, time 3 day. Summed up:
(§1)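 MYCN-amplified Kelly and CHP-134 neuroblastoma cells were exposed to a nine-point serial dilution for 3 days. Viability was read by CellTiter-Glo and normalized to DMSO-treated cells, and GI50 was calculated. Values are reported with standard error of the mean. The highest dose tested was 5.00 or 2.50 μM.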
A general note: ATP-based viability assays read luminescence as a measure of living cells.

For series [2], the system named is CHP-134. Put plainly: Growth inhibition of MYCN-amplified human CHP-134 cells assessed as reduction in cell viability measured after 3 days by Celltiter-glo assay. It counts as functional. To be noted: CHP-134, 72 h, time 3 day. In a few lines:
as §1

Series [3] deals with CHP-134. Put plainly: Induction of cell cycle arrest in human CHP-134 cells at 100 nM measured after 24 hrs by PI/RNAse staining based flow cytometric analysis. The series is classed as functional. In a few lines: (§2)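 Cell cycle phase distribution, including G2/M fraction, quantified. n = 3 biological replicates, standard error. Unpaired two-tailed t test.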
(In flow cytometry, cells or beads pass a laser one at a time.)

For a further series, the system named is SK-N-BE(2)-C. Description: Antiproliferative activity against MYCN-amplified human SK-N-BE(2)-C cells assessed as reduction in cell viability measured after 3 days by Cell titer-glo assay. It counts as functional, cell-based. To be noted: time 3.0 day.
Series [4] relates to Kelly. Description: Induction of cell cycle arrest in human Kelly cells assessed as increase in cyclin B1 expression at 100 nM measured after 24 hrs by Western blot analysis. It counts as functional, cell-based. In a few lines:
(§3)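 Lysates immunoblotted for mitotic markers cyclin B1 and histone H3 phosphorylated at Ser10. GAPDH used as loading control. Levels compared against DMSO vehicle.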

Series [5] deals with Kelly. Put plainly: Induction of cell cycle arrest in human Kelly cells assessed as accumulation of cells in G2/M phase at 100 nM measured after 24 hrs by PI/RNAse staining based flow cytometric analysis. It counts as functional. In a few lines:
as §2

In series [6] the test system is CHP-134. Description: Induction of cell cycle arrest in human CHP-134 cells assessed as increase in phospho-histone H3 expression at 100 nM measured after 24 hrs by Western blot analysis. The series is classed as functional, cell-based. Summed up:
as §3
A general note: A western blot detects proteins with antibodies after separation by electrophoresis.

For series [7], the system named is CHP-134. Description: Induction of cell cycle arrest in human CHP-134 cells assessed as increase in cyclin B1 expression level at 100 nM measured after 24 hrs by Western blot analysis. The series is classed as functional, cell-based. Summed up:
as §3

Series [8] deals with Kelly. Description: Induction of cell cycle arrest in human Kelly cells assessed as increase in phospho-histone H3 expression at 100 nM measured after 24 hrs by Western blot analysis. It counts as functional, cell-based. Summed up:
as §3

The target in series [9] is T1, Tubulin (Homo sapiens) (UniProt P68371+Q9H4B7+P0DPH7+P68366+Q13509+Q71U36+P04350+Q3ZCM7+P07437+P68363+Q9BQE3+Q6PEY2+Q13885+Q9BVA1+Q9BUF5). Description: Disruption of microtubule network in human Kelly cells at 100 nM incubated for 24 hrs by DAPI staining based immunofluorescence analysis. It counts as cell-based. In a few lines:
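Immunostained for α-tubulin (Alexa-488) with DAPI nuclear counterstain. Microtubule network integrity and tubulin compaction around nuclei assessed from representative images.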

For series [10], the target named is T1, Tubulin (Homo sapiens). Description: Inhibition of tubulin polymerization (unknown origin) assessed as destabilization of microtubule formation at 5 uM incubated for 45 mins by plate reader analysis. The series is classed as protein-complex assay.
A short description of series [11]: Microsomal stability in human liver microsomes assessed as half life. The series is classed as ADME, Microsome.
In series [12] the test system is CHP-134. Put plainly: Induction of cell cycle arrest in human CHP-134 cells assessed as increase in cyclin B1 expression level at 500 nM measured after 24 hrs by Western blot analysis. It counts as functional, cell-based. Summed up:
(§4)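 Protein lysates were immunoblotted for the mitotic markers cyclin B1 and histone H3 phosphorylated at Ser10, with GAPDH as the loading control.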

For series [13], the system named is CHP-134. Description: Induction of cell cycle arrest in human CHP-134 cells assessed as increase in phospho-histone H3 expression at 500 nM measured after 24 hrs by Western blot analysis. It counts as functional, cell-based. Summed up:
as §4

Series [14] has as its system Kelly. Description: Effect on cell cycle distribution in human Kelly cells at 500 nM measured after 24 hrs by PI/RNAse staining based flow cytometric analysis. The series is classed as functional. Summed up: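 Kelly cells were treated with 500 nM compound or DMSO for 24 h. Cell cycle phase distribution was then profiled and quantified, with n = 3 biological replicates and standard error shown.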

Series [15] has as its target T1, Tubulin (Homo sapiens). Put plainly: Disruption of microtubule network in human Kelly cells at 500 nM incubated for 24 hrs by DAPI staining based immunofluorescence analysis. It counts as cell-based. In a few lines:
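Cells were then immunostained for α-tubulin (Alexa-488), with nuclei counterstained by DAPI. The microtubule network was examined in representative images.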

For series [16], the system named is Kelly. Description: Induction of cell cycle arrest in human Kelly cells assessed as increase in cyclin B1 expression at 500 nM measured after 24 hrs by Western blot analysis. It counts as functional, cell-based. In a few lines:
as §4

For series [17], the system named is Kelly. Description: Induction of cell cycle arrest in human Kelly cells assessed as increase in phospho-histone H3 expression at 500 nM measured after 24 hrs by Western blot analysis. The series is classed as functional, cell-based. In a few lines: as §4

As for `COc1c(Br)cc(-c2nccn3cc(-c4ccc(C)cc4)nc23)cc1Br`, the 50% growth inhibitory concentration (GI50) (as a rule, the concentration giving 50% growth inhibition) in series [1] amounted to 0.504 µM; in the series with CHP-134 [2], 0.469 µM.
Regarding `COc1cc(-c2nccn3cc(-c4ccc(C)cc4)nc23)cc(OC)c1OC`, the outcome in the series with CHP-134 [3], in the series on SK-N-BE(2)-C, with Kelly [4], in the series on Kelly [5], with CHP-134 [6] and in the series on CHP-134 [7] was Active. Moreover, the result in the series with Kelly [8] and at Tubulin (Homo sapiens) [9] was Active. Besides, the GI50 worked out at 0.012 µM in series [1] and 0.007 µM in the series on CHP-134 [2]. The inhibition entry at Tubulin (Homo sapiens) [10] is “Active”. Further, the half-life – broadly, the time needed for the level to fall by half in the phase considered – in series [11] was found to be 26 min.
On to `COc1ccc(-c2cn3cccc(-c4cc(OC)c(OC)c(OC)c4)c3n2)cc1`, for which the concentration for 50% growth inhibition (GI50) worked out at 1.37 µM in [1] and 0.511 µM with CHP-134 [2].
On to `COc1cc(-c2cccc3nc(-c4ccc(C)cc4)cn23)cc(OC)c1OC`, for which the GI50 in series [1] stood at 4.92 µM; with CHP-134 [2] it was 3.32 µM.
Take `COc1cc(-c2cccn3cc(-c4ccc(C)cc4)nc23)cc(OC)c1OC`: the concentration for 50% growth inhibition (GI50) in series [1] came out at 0.217 µM; with CHP-134 [2] it was 0.152 µM. The inhibition result at Tubulin (Homo sapiens) [10] is “Active”.
For `COc1cc2c(c(OC)c1OC)-c1ccc(OC)c(=O)cc1[C@@H](NC(C)=O)CC2` [COLCHICINE], the result with Kelly [4], in the series on CHP-134 [6], in the series on CHP-134 [7] and in the series with Kelly [8] was Active. For the same molecule, the GI50 came to 0.009 µM in series [1] and 0.008 µM in the series with CHP-134 [2]. In addition, in [11], the half-life was more than 60 min.
On to `Cc1ccc(-c2cn3ccnc(-c4cc(Cl)c(F)c(Cl)c4)c3n2)cc1`, for which the GI50 (in series [1]; with CHP-134 [2]) was more than 2.5 µM in each case.
Turning to `COc1cc(-c2cccn3cc(-c4ccc(Cl)cc4)nc23)cc(OC)c1OC`, the results for the GI50 (in series [1]; with CHP-134 [2]) were 3.42 µM and 1.62 µM, respectively.
As for `COc1cc(-c2cccn3cc(-c4ccc(C(F)(F)F)cc4)nc23)cc(OC)c1OC`, the 50% growth inhibitory concentration (GI50) in series [1] was more than 5 µM; in the series with CHP-134 [2] it was 2.09 µM.
As to `COc1c(F)cc(-c2nccn3cc(-c4ccc(C)cc4)nc23)cc1F`, the result in the series with CHP-134 [12], in the series with CHP-134 [13], in the series with Kelly [14], at Tubulin (Homo sapiens) [15], in the series with Kelly [16] and in the series with Kelly [17] was inactive. The outcome with SK-N-BE(2)-C was Active. Besides, the results for the GI50 (in series [1]; in the series with CHP-134 [2]) were 0.402 µM and 0.175 µM, respectively. In addition, the inhibition result on Tubulin (Homo sapiens) [10] is “Active”. The half-life in series [11] is 36.1 min.
As to `COc1cc(-c2cccn3cc(-c4ccc(F)cc4)nc23)cc(OC)c1OC`, the GI50 in series [1] was determined as 3 µM; in the series with CHP-134 [2], 1.61 µM.
The like results for `Cc1ccc(-c2cn3ccnc(-c4cc(F)cc(F)c4)c3n2)cc1` were, in that order, 0.438 µM and 0.474 µM.
`COc1c(Cl)cc(-c2nccn3cc(-c4ccc(C)cc4)nc23)cc1Cl`: the result in the series with SK-N-BE(2)-C was Active. The values for the GI50 (in series [1]; with CHP-134 [2]) were 0.165 µM and 0.079 µM, respectively. At Tubulin (Homo sapiens) [10], the inhibition result is “Active”.
Regarding `COc1cc(-c2cc(C)cn3cc(-c4ccc(C)cc4)nc23)cc(OC)c1OC`, the GI50 worked out at 0.717 µM in [1] and 0.381 µM in the series on CHP-134 [2].
